Our source for the Tm and folding enthalpy values is the array DNA melting data of Ke et al. (doi:10.1101/2024.01.08.574731).

Data set [1] can be described thus: melting temperature; fluorescence melt of hairpins on a sequencing array, two-state fit, raised by 9.35 °C to match UV melts. To be noted: sodium 0.088 M. An outline of the steps: (§1)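 Folding enthalpy and melting temperature were estimated with bootstrapped two-state fits and combined across four replicates by inverse-variance weighting, with fitted temperatures raised by 9.35 °C to match UV melts. The data were Cy3 fluorescence of library hairpins, with annealed Cy3 and quencher oligos, on a sequenced MiSeq flow cell in 50 mM Na-HEPES pH 8.0, 25 mM NaCl, imaged in 2.5 °C steps up to 60 °C and normalised to pre-quench Cy3 and control constructs.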

A short description of data set [2]: folding enthalpy; higher = less favourable; fluorescence melt of hairpins on a sequencing array, two-state fit. To be noted: sodium 0.088 M. The method, boiled down:
as §1

As for GTTCAGGGAAACTTGAAC (((((.(....).))))), the Tm in data set [1] was determined as 40.7 °C. In addition, the folding enthalpy in data set [2] is -22.8 kcal/mol.

GGGCTCGAAAGAGTCCC ((((((....))).))): in data set [1], the Tm was 63.1 °C. Further, in data set [2], the folding enthalpy is -26.1 kcal/mol.

Take GAACGCCGAAAGGCCTTC (((.(((....))).))): the Tm in data set [1] stood at 34.5 °C. Moreover, the folding enthalpy in data set [2] is -13.1 kcal/mol.

For the sequence GCGAGGCGAAAGCATTGC ((.(.((....)).).)), in data set [1], the Tm was 54.3 °C. For the same sequence, in data set [2], the folding enthalpy is -22.5 kcal/mol.

As to GAGGCCACGAAAGTGCTC (((..(((....)))))), the Tm in data set [1] worked out at 32 °C. In data set [2], the folding enthalpy was -10.9 kcal/mol.

Take GATCCACTGATGGATC ((((((....)))))): the Tm in data set [1] worked out at 50.4 °C. For the same sequence, the folding enthalpy in data set [2] is -38.5 kcal/mol.

Regarding GAGCGGCGAAAGCCTCTC (((.(((....))).))), the Tm in data set [1] is 51.7 °C. Also, the folding enthalpy in data set [2] was -20.5 kcal/mol.

For GATCAAATGCTTGATC ((((((....)))))), in data set [1], the Tm was 41.5 °C. Moreover, the folding enthalpy in data set [2] is -29.6 kcal/mol.

On to GGGGGTGGAAACACTCCC (((.(((....))).))), for which the Tm in data set [1] amounted to 56.5 °C. In addition, the folding enthalpy in data set [2] was -37.6 kcal/mol.

Turning to GGGCTATCGAAAGATCCC (((..(((....)))))), in data set [1], the Tm was determined as 31.9 °C. Further, the folding enthalpy in data set [2] was -22 kcal/mol.

Consider GGGCTCGAAAGAGATCCC ((((((....)))..))), for which the Tm in data set [1] is 47.8 °C. Besides, the folding enthalpy in data set [2] was -18.9 kcal/mol.

In the case of GGTCGTGGAAACACAACC (((.(((....))).))), in data set [1], the Tm stood at 42.5 °C. The folding enthalpy in data set [2] was -27.6 kcal/mol.

As to GTGGGGGCGAAAGCCCAC (((..(((....)))))), the Tm in data set [1] came to 65.5 °C. The folding enthalpy in data set [2] is -15.1 kcal/mol.

On to GCCCTGCGAAAGCAGCGC ((.((((....)))).)), for which the Tm in data set [1] was 56.2 °C. In addition, the folding enthalpy in data set [2] was -17.5 kcal/mol.

For GCCACGGGAAACCGCGGC (((.(((....))).))), in data set [1], the Tm was found to be 59.1 °C. Also, the folding enthalpy in data set [2] was -44.5 kcal/mol.

GCAATTGGAAACGATTGC (((((.(....).))))): the Tm in data set [1] stood at 48.4 °C. The folding enthalpy in data set [2] was -37.4 kcal/mol.

Regarding GAAGCTGGAAACAGCTCC (.(((((....))))).), in data set [1], the Tm is 39 °C. Further, in data set [2], the folding enthalpy is -13.7 kcal/mol.

Regarding GATCGAATATTCGATC ((((((....)))))), the Tm in data set [1] stood at 53.3 °C. The folding enthalpy in data set [2] is -44.5 kcal/mol.

Turning to GCTTGTGGAAACATAGGC ((.(.((....)).).)), the Tm in data set [1] was 32 °C. Moreover, the folding enthalpy in data set [2] is -14.7 kcal/mol.

Take GATCTCTCAAGAGATC ((((((....)))))): the Tm in data set [1] was 53.7 °C. The folding enthalpy in data set [2] is -40.8 kcal/mol.

In the case of GGTGCAGGAAACTGTGCC ((..(((....)))..)), the Tm in data set [1] was found to be 48.5 °C. The folding enthalpy in data set [2] was -26.1 kcal/mol.

Regarding GCACTCGAAAGAGTTTGC ((((((....)))..))), the Tm in data set [1] amounted to 35.9 °C. In addition, in data set [2], the folding enthalpy is -17.5 kcal/mol.

Take GAACACCGAAAGGTCTTC (((.(((....))).))): in data set [1], the Tm is 35.2 °C. The folding enthalpy in data set [2] was -15.2 kcal/mol.

As for GGCAGGGGAAACCCCGCC (((.(((....))).))), the Tm in data set [1] was determined as 57 °C. For the same sequence, in data set [2], the folding enthalpy was -35.7 kcal/mol.

Take GCCCTTACGAAAGTAGGC (((..(((....)))))): in data set [1], the Tm was found to be 39.1 °C. For the same sequence, the folding enthalpy in data set [2] is -20.6 kcal/mol.

As to GCCCTAACGAAAGTTGGC (((..(((....)))))), the Tm in data set [1] worked out at 38.5 °C. In addition, the folding enthalpy in data set [2] is -20.7 kcal/mol.

Regarding GATCGTGTACACGATC ((((((....)))))), the Tm in data set [1] is 63.6 °C. In addition, in data set [2], the folding enthalpy is -51.3 kcal/mol.

In the case of CGTTCGGAAACGATGACG ((((((....)))..))), the Tm in data set [1] was 39 °C. Also, in data set [2], the folding enthalpy was -20 kcal/mol.

In the case of GCCATGCGAAAGCCTGGC ((((.((....)).)))), the Tm in data set [1] was found to be 62.8 °C. In addition, the folding enthalpy in data set [2] was -31.2 kcal/mol.

For the sequence GTTTCTCGAAAGAGTAAC (((.(((....))).))), in data set [1], the Tm came out at 38 °C. Besides, in data set [2], the folding enthalpy was -26.7 kcal/mol.

GTTCGTGAAAACGAAC ((((((....)))))): the Tm in data set [1] worked out at 61.9 °C. Moreover, the folding enthalpy in data set [2] was -32 kcal/mol.

For GCTGCACGAAAGTGTAGC (((.(((....))).))), the Tm in data set [1] is 65 °C. Moreover, in data set [2], the folding enthalpy was -43.9 kcal/mol.

With GGGACCGAAAGGTCTCCC ((((((....)))..))), in data set [1], the Tm came to 51.9 °C. Further, the folding enthalpy in data set [2] was -11.7 kcal/mol.

Regarding GCGTAACCGAAAGGTCGC (((..(((....)))))), the Tm in data set [1] was 53 °C. The folding enthalpy in data set [2] is -34.2 kcal/mol.

On to GCGTGCCCGAAAGGGCGC (((..(((....)))))), for which the Tm in data set [1] is 55.5 °C. The folding enthalpy in data set [2] is -7.85 kcal/mol.

GGTTAAGCGAAAGCTACC (((..(((....)))))): the Tm in data set [1] came out at 39.4 °C. The folding enthalpy in data set [2] was -18.2 kcal/mol.

Regarding GATCAGCACACTGATC ((((((....)))))), in data set [1], the Tm came out at 53.4 °C. The folding enthalpy in data set [2] is -32.3 kcal/mol.
